pEC50, pKi: −log10 of the molar value. Active and inactive are the calls of the source. No cut-off for these calls is given here.
Experiments:
PC-12 [1] = assay: Neuritogenic activity in rat PC12 cells assessed as induction of neuronal differentiation at 1 uM after 2 days by Giemsa staining-based phase contrast microscopic analysis; assay type: functional, cell-based
Procedure, shortened: (§1)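 PC12 neurite outgrowth assay (modified procedure) with 2-day incubation; compounds at 50, 20, 10, 5 or 1 μM. Positive control NGF 20 ng mL-1, solvent control DMSO 0.1%. Mean ± SEM, n = 3; unpaired t test, 95% confidence interval.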

Cannabinoid receptor 1 = Cannabinoid receptor 1 (Homo sapiens, UniProt P21554); assay: Displacement of [3H]-CP55940 from human CB1 receptor expressed in CHO cell membranes after 90 mins by scintillation counting analysis
Procedure, shortened: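 Membranes from CHO cells stably transfected with human CB1 incubated 90 min at 30 °C with varying compound concentrations and 0.5 nM [3H]-CP55940; WIN55,212-2 as positive control. Mean ± SD, n = 2–3.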

[2] = Cytotoxicity against rat PC12 cells at 10 uM; assay type: cell-based; settings: pc-12, 10 µM
[3] = Cytotoxicity against rat PC12 cells at 1 uM; assay type: cell-based; settings: pc-12, 1 µM
PC-12 [4] = assay: Neuritogenic activity in rat PC12 cells assessed as induction of neuronal differentiation at 50 uM after 2 days by Giemsa staining-based phase contrast microscopic analysis; assay type: functional, cell-based; procedure, shortened: as §1
[5] = Cytotoxicity against rat PC12 cells at 50 uM; assay type: cell-based; settings: pc-12, 50 µM
PC-12 [6] = assay: Neuritogenic activity in rat PC12 cells assessed as induction of neuronal differentiation at 5 uM after 2 days by Giemsa staining-based phase contrast microscopic analysis; assay type: functional, cell-based; procedure, shortened: as §1
[7] = Inhibition of anandamide membrane transporter in human U937 cells assessed as inhibition of [3H]-AEA uptake preincubated for 10 to 30 mins followed by [3H]-AEA addition measured after 5 mins by liquid scintillation counting analysis; assay type: cell-based; settings: u-937
Procedure, shortened: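 [3H]AEA transport in human U937 leukemic monocyte lymphoma cells; EC50 and maximal inhibition taken from concentration-dependent curves, n = 3–5.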

U-937 [8] = assay: Inhibition of anandamide membrane transporter in human U937 cells assessed as inhibition of [3H]-AEA uptake at 10 uM preincubated for 10 to 30 mins followed by [3H]-AEA addition measured after 5 mins by liquid scintillation counting analysis relative to control; assay type: cell-based
[9] = target: T1, Fatty-acid amide hydrolase 1 (Homo sapiens) (UniProt O00519); assay: Inhibition of FAAH (unknown origin) at 1 uM
T1 sequence (whole entry): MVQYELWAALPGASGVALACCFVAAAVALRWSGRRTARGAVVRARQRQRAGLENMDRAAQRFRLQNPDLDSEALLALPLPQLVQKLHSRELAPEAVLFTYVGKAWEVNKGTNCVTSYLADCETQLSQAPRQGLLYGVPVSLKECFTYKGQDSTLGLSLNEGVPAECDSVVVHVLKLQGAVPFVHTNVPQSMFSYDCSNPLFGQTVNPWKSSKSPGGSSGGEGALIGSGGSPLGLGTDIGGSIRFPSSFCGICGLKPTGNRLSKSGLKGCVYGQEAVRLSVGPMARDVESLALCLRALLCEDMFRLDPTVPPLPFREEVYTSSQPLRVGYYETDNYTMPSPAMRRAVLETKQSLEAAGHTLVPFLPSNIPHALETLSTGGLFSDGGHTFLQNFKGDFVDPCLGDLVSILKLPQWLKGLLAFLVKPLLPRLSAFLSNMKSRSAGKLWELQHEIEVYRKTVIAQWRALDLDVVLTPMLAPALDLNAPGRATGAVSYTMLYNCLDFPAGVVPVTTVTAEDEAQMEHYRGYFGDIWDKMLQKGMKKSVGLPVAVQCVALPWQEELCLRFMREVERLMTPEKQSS
Procedure, shortened: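 FAAH activity measured with compounds at 1 μM.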

PC-12 [10] = assay: Neuritogenic activity in rat PC12 cells at 100 nM; assay type: functional, cell-based
PC-12 [11] = assay: Neuritogenic activity in rat PC12 cells assessed as induction of neuronal differentiation at 10 uM after 2 days by Giemsa staining-based phase contrast microscopic analysis; assay type: functional, cell-based; procedure, shortened: as §1
PC-12 [12] = assay: Neuritogenic activity in rat PC12 cells in presence of CB1 antagonist rimonabant/AM251; assay type: functional, cell-based
Procedure, shortened: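 PC12 cells co-treated with the CB1 antagonists rimonabant (1 μM and 100 nM) or AM251 (3 μM and 100 nM) alongside the differentiation-inducing compound, in the neurite outgrowth assay.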

U-937 [13] = assay: Potency index, ratio of UCM707 EC50 to compound EC50 for anandamide membrane transporter in human U937 cells; assay type: cell-based
PC-12 [14] = assay: Neuritogenic activity in rat PC12 cells assessed as induction of neuronal differentiation at 20 uM after 2 days by Giemsa staining-based phase contrast microscopic analysis; assay type: functional, cell-based; procedure, shortened: as §1

Sequence of Cannabinoid receptor 1 (P21554 whole entry): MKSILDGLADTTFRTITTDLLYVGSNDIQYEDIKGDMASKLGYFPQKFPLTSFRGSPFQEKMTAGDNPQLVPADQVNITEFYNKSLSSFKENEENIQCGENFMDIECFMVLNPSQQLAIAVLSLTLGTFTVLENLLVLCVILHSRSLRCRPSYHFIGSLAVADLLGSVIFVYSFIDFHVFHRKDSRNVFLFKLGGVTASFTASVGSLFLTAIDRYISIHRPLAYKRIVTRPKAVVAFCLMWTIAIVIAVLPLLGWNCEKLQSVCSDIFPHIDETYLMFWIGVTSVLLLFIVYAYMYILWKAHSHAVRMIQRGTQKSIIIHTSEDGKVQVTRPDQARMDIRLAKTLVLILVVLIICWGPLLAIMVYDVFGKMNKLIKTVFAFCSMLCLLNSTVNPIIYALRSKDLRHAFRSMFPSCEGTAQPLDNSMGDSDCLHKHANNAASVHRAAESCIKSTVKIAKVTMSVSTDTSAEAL

With `OCCCCCCCCCCCCCCCN[C@H](CO)Cc1ccc(O)cc1` the Activity (PC-12 [1]) was “inactive”, the pKi (Cannabinoid receptor 1) was 6.28 and the Activity [2] was “Toxic”. For the same molecule, the Activity [3] was “Non-toxic”.

With `CCC(=O)N[C@@H](CO)Cc1ccc(O)cc1` the Activity (PC-12 [4]) was “inactive”.

For `CCC(=O)NCCc1ccc(O)c(O)c1`, the Activity [5] was “Toxic” and the Activity (PC-12 [6]) was “inactive”.

For `CCC(=O)N[C@H](CO)Cc1ccc(OC)cc1`, the Activity (PC-12 [4]) was “inactive”.

For `CCCCCCCCC(=O)N[C@H](CO)Cc1ccc(O)cc1`, the Activity (PC-12 [4]) was “inactive”.

With `CCCCC/C=C\C/C=C\CCCCCCCCN[C@H](CO)Cc1ccc(O)cc1` the pEC50 [7] was 6.01, the Activity (PC-12 [1]) was “inactive” and the Activity [2] was “Toxic”. For the same molecule, the Activity [3] was “Non-toxic” and the Imax (U-937 [8]) was 51%.

In the case of `CC(C)C(=O)N[C@H](CO)Cc1ccc(O)cc1`, the Activity (PC-12 [4]) was “inactive”.

For `CC(C)(C)C(=O)N[C@H](CO)Cc1ccc(O)cc1`, the Activity (PC-12 [4]) was “inactive”.

With `CCCCCCCCCCCCCCCCN[C@H](CO)Cc1ccc(O)cc1` the Activity (PC-12 [1]) was “inactive”, the Activity [2] was “Toxic” and the Activity [3] was “Non-toxic”.

In the case of `CCC(=O)N[C@@H](Cc1ccc(O)cc1)C(=O)O`, the inhibition [9] was “Active”, the Activity (PC-12 [4]) was “Active” and the inhibition (U-937 [8]) was 20%.

In the case of `O=C(N[C@H](CO)Cc1ccc(O)cc1)c1ccccc1`, the Activity [5] was “Non-toxic”, the inhibition [9] was “Active” and the inhibition (U-937 [8]) was 20%.

With `CCC(=O)N[C@H](COC(=O)CC)Cc1ccc(O)cc1` the Activity (PC-12 [4]) was “inactive”.

In the case of `CCCCC/C=C\C/C=C\C/C=C\C/C=C\CCC(C)C(=O)NCCF` (configuration not stated), the Activity (PC-12 [10]) was “inactive”.

For `CCC(=O)N[C@H](CO)Cc1ccccc1`, the Activity (PC-12 [4]) was “inactive”.

For `O=C(CCCCCCCO)N[C@H](CO)Cc1ccc(O)cc1`, the Activity (PC-12 [11]) was “Active”, the inhibition [9] was “Active” and the Activity (PC-12 [4]) was “Active”. For the same molecule, the inhibition (U-937 [8]) was 20%.

In the case of `CCC(=O)N[C@H](COC)Cc1ccc(OC)cc1`, the inhibition [9] was “Active”, the Activity (PC-12 [4]) was “inactive” and the inhibition (U-937 [8]) was 20%.

For `CCC(=O)N[C@H](CO)Cc1ccc(O)cc1`, the Activity (PC-12 [4]) was “Active”.

For `CCC(=O)N[C@H](COC)Cc1ccc(O)cc1`, the Activity (PC-12 [4]) was “inactive”.

For `CCC(=O)NCCc1ccc(O)cc1`, the Activity [5] was “Toxic” and the Activity (PC-12 [4]) was “inactive”.

With `CCC(=O)N[C@H](CO)Cc1ccc(OC(=O)CC)cc1` the Activity (PC-12 [4]) was “inactive”.

For `O=C(CCC(=O)N[C@@H](CO)Cc1ccc(O)cc1)N[C@H](CO)Cc1ccc(O)cc1`, the inhibition [9] was “Active”, the Activity (PC-12 [4]) was “Active” and the inhibition (U-937 [8]) was 20%.

With `CC/C=C\C/C=C\C/C=C\CCCCCCCCN[C@H](CO)Cc1ccc(O)cc1` the pEC50 [7] was 6.02, the Activity (PC-12 [1]) was “inactive” and the Activity [2] was “Toxic”. For the same molecule, the Activity [3] was “Non-toxic” and the Imax (U-937 [8]) was 60%.

`CCCCC/C=C\C/C=C\C/C=C\C/C=C\CCCC(=O)NCCc1ccoc1` showed a pEC50 [7] of 5.74 and an Imax (U-937 [8]) of 80%.

For `O=C(CCCCCCCCCCCCCCO)N[C@H](CO)Cc1ccc(O)cc1`, the Activity (PC-12 [11]) was “inactive”, the pEC50 [7] was 6.12 and the Imax (U-937 [8]) was 73%.

For `CCCCC/C=C\C/C=C\CCCCCCCC(=O)N[C@H](CO)Cc1ccc(O)cc1`, the Activity (PC-12 [11]) was “Active”, the pEC50 [7] was 6.64 and the pKi (Cannabinoid receptor 1) was 6.09. The Activity (PC-12 [12]) was “Active”, the Ratio EC50 (U-937 [13]) was 10 and the Imax (U-937 [8]) was 52%.

In the case of `O=C(CCCc1cn(C23CC4CC(CC(C4)C2)C3)nn1)N[C@H](CO)Cc1ccc(O)cc1`, the Activity (PC-12 [4]) was “inactive”.

For `CCCN[C@H](CO)Cc1ccc(O)cc1`, the Activity (PC-12 [4]) was “inactive”.

For `CC(/C=C/C(=O)NC(CO)Cc1ccc(O)cc1)=C\C(C)CC(=O)O` (configuration not stated), the Activity (PC-12 [14]) was “Active”.

Reference: ChEMBL document CHEMBL3112497, “Functionally Optimized Neuritogenic Farinosone C Analogs: SAR-Study and Investigations on Their Mode of Action” (ACS Med Chem Lett, 2014)
